Measurements collected from several papers.
Protocols differ between the studies behind these lines.
Read-out: cell growth or viability

With Cc1c(C(=O)O)ccc2c3n(nc12)[C@@H]1[C@H](C3)N(CC2CC2)[C@@]2(C(=O)Nc3cc(Cl)ccc32)[C@H]1c1cccc(Cl)c1F the GI50 was 7 nM (SJSA-1; resazurin).
With CCOC(=O)c1nn(-c2cccc(Cl)c2)/c(=N/N=C(\C)c2ccc(NC(=O)c3ccccc3)cc2)s1 the viability was 87.7% (MCF7; MTT; 78 nM).
O=C(Nc1ccccc1)Nc1ccc(Oc2nnc(-c3ccc(Cl)cc3)c3ccccc23)cc1 gave a cell death of 95.4% (MCF7; MTT; 0.625 µM).
For C=C(COCc1ccc(OC)cc1)[C@@H]1CC[C@@H](C)C[C@H]1OCc1ccc(OC)cc1, the inhibition was 24% (MCF7; MTT; 30 µM; 72 h).
CC(=NNC(=O)c1ccccc1)c1ccc(Nc2nnc(-c3ccc(Cl)cc3)c3ccccc23)cc1 gave a cell death of 1.42% (MCF7; MTT; 0.625 µM).
The inhibition of C[C@@H]1CC[C@@H]([C@](C)(O)Cn2ccnc2)[C@H](OCc2ccccc2)C1 is reported as 34.6% (MCF7; MTT; 30 µM; 72 h).
For CC(=NNC(N)=S)c1ccc(Nc2nnc(-c3ccc(Cl)cc3)c3ccccc23)cc1, the cell death was 9.65% (MCF7; MTT; 78 nM).
For CC(=O)Nc1ccc(/C(C)=N/N=c2\sc(C(C)=O)nn2-c2ccc(C)cc2)cc1, the viability was 99.7% (MCF7; MTT; 0.312 µM).
The inhibition of COc1ccc(CNC[C@](O)(COCc2ccc(OC)cc2)[C@@H]2CC[C@@H](C)C[C@H]2OCc2ccc(OC)cc2)cc1 is reported as 101% (MCF7; MTT; 10 µM; 72 h).
For CC(=NNC(=O)c1ccccc1Br)c1ccc(Nc2nnc(-c3ccc(Cl)cc3)c3ccccc23)cc1, the viability was 75.9% (MCF7; MTT; 0.625 µM; 24 h).
For CCOC(=O)c1nn(-c2cccc(Cl)c2)/c(=N/N=C(\C)c2ccc(NC(=O)c3ccc(Cl)cc3)cc2)s1, the viability was 73.5% (MCF7; MTT; 78 nM).
With C=CC(=O)NC1CCN(c2ncc3ncnc(Nc4ccc(Oc5ccc6c(c5)ncn6C)c(C)c4)c3n2)CC1 the EC50 was 36.5 nM (SNU-398).
With COc1ccc(COC[C@@](O)(CNCc2ccccc2)[C@@H]2CC[C@@H](C)C[C@H]2OCc2ccc(OC)cc2)cc1 the inhibition was 96.2% (MCF7; MTT; 10 µM; 72 h).
CC(=O)c1nn(-c2ccc(C)cc2)/c(=N/N=C(\C)c2ccc(NC(=O)c3ccccc3)cc2)s1 gave a viability of 6.47% (MCF7; MTT; 10 µM).
The inhibition of C[C@@H]1CC[C@@H]([C@@](C)(O)Cn2cnc3ccccc32)[C@H](OCc2ccccc2)C1 is reported as 55.2% (MCF7; MTT; 10 µM; 72 h).
CC(=O)c1nn(-c2ccccc2Cl)/c(=N/N=C(\C)c2ccc(NC(=O)c3ccccc3)cc2)s1 has a viability of 9.62% (MCF7; MTT; 0.156 µM).
